This is a sample that favours compounds with a hit; in the whole collection about 1.9% have one here.
DNMT1 inh: human DNMT1 methyltransferase inhibitors, primary screen, biochemical, molecular beacon, fluorescence, HinP1I cleavage, uHTS; AID 588458, 2011; inhibition (reported as % activation of signal), % at 10 µM; DNA (cytosine-5)-methyltransferase 1 (Homo sapiens), P26358; hit rate 0.83% among 360,000; in the data active means inhibition above about 50%
SUMO HTRF inh: inhibitors of in vitro SUMOylation cascade, primary screen, biochemical, HTRF, uHTS; HTRF SUMOylation assay, SAE1/SAE2 + UBC9; inhibition, % at 35 µM; SUMO-conjugating enzyme UBC9 (Homo sapiens), P63279; hit rate 0.36% among 290,000; in the data active means inhibition above about 50%, passing the limit was not always enough
Scp1 inh: Scp-1 phosphatase inhibitors, primary screen, biochemical, colorimetric, uHTS; Carboxy-terminal domain RNA polymerase II polypeptide A small phosphatase 1 (Homo …; Recombinant Scp1, phosphopeptide, malachite green phosphate absorbance; inhibition, % at 20 µM; hit rate 0.88% among 340,000; AID 493091, 2011;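 active means inhibition above about 50% at 20 µM, limit read from the data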;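 further: plate controls were DMSO wells with enzyme for no effect and wells lacking enzyme for full effect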
Target sequence (Q9GZU7 76-261 limits assumed): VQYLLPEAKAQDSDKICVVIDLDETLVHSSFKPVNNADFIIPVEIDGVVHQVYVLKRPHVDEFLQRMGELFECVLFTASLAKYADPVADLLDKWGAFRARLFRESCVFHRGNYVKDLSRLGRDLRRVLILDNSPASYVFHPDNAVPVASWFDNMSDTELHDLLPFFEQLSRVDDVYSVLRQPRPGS
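Test system – truncated SCP-1 phosphatase (76-261aa) · Reagent – Phosphorylated 17-residue peptide substrate · Incubation – 45 min room-temperature reaction, 5 min colour, 30 min stabiliser · Detection – colorimetric phosphate reagent with accelerator and stabiliser, absorbance at 630 nm · Measure – % inhibition at 20 µM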
STEP inh: STEP phosphatase inhibitors, primary screen, biochemical, fluorescence intensity, uHTS; Tyrosine-protein phosphatase non-receptor type 5 (Homo sapiens), P54829; recombinant STEP, OMFP fluorogenic substrate; inhibition, % at 20 µM; hit rate 0.25% among 360,000; AID 588621, 2011;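 active means inhibition at 20 µM, scaled per plate between control wells, above about 37%, limit read from the data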;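 further: 0% = DMSO with enzyme and substrate and 100% = substrate only without enzyme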
Target sequence (P54829 whole entry, looked up): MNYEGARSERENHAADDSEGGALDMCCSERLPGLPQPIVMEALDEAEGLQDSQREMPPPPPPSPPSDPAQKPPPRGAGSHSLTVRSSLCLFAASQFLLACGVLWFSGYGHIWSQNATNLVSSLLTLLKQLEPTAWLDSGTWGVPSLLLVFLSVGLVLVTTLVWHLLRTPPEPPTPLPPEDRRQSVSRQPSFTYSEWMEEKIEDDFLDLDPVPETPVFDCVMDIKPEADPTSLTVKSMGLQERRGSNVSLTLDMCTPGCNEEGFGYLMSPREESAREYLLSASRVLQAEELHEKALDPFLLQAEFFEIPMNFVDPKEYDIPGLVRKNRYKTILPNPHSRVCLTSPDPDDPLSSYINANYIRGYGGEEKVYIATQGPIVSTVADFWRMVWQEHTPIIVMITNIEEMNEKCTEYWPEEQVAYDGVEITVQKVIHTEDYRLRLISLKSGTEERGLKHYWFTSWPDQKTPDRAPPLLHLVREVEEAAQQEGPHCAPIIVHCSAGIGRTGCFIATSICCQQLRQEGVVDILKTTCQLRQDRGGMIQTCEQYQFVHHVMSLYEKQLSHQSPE
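System: isolated STEP enzyme; schedule: 20 min enzyme reaction at room temperature, protected from light; medium: Bis-Tris buffer pH 6.0, 2.5 mM DTT, 0.005% Tween 20; signal: fluorescence, 480/540 nm; dosing: single compound dose of 20 µM, 1% DMSO final; also added: OMFP substrate, 25 µM final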
SUMO1-SIM PPI: modulators of SUMO1 protein-protein interactions, primary screen, biochemical, uHTS | SUMO1 binding to a labelled peptide, TR-FRET, 1 h | hit rate 0.33% among 360,000 | inhibition, % at 20 µM; in the data active means inhibition above about 37%
LMPTP block: LMPTP phosphatase inhibitors, primary screen, biochemical, fluorescence intensity, uHTS; inhibition, % at 20 µM; hit rate 0.22% among 360,000; Low molecular weight phosphotyrosine protein phosphatase (Homo sapiens), P24666; recombinant LMPTP-A, OMFP fluorogenic substrate;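 active means compounds that cut the enzyme signal by at least half of the control window in the single-dose screen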;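 further: plate controls were DMSO wells with enzyme plus substrate for no effect and substrate without enzyme for full effect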
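Test system: LMPTP-A, protein tyrosine phosphatase of low molecular weight; Input: 0.625 nM enzyme; Incubation: 50 min dark incubation at room temperature; Signal: endpoint fluorescence intensity from OMFP dephosphorylation; Read-out basis: % inhibition versus control wells.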
DNMT1 confirm: DNMT1 methyltransferase inhibitor retest, confirmation, biochemical, molecular beacon, fluorescence, single concentration; shares compounds with DNMT1 inh; DNMT1 molecular beacon HinP1I cleavage; inhibition, % at 10 µM; hit rate 8% among 2,300;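 active means average inhibition of at least 30% in the single-concentration confirmation test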
Beacon interf: shows spectral interference in the DNMT1 beacon assay. shares compounds with DNMT1 inh. DNMT1 molecular beacon spectral interference counterscreen, fluorescence 485/520. activation (fluorescence interference), % at 10 µM. hit rate 1% among 2,300;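 active means activation of at least 30% at 10 µM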;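 further: DNMT1 catalytic domain with a HinP1I cleavage step and a FAM/dabcyl DNA beacon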
An asterisk follows results filed as active; . = no result given.

SMILES | DNMT1 inh | SUMO HTRF inh | Scp1 inh | STEP inh | SUMO1-SIM PPI | LMPTP block | DNMT1 confirm | Beacon interf
O=C(COC(=O)C12CC3CC(CC(C3)C1)C2)Nc1nccs1 | 6.4 | 1.8 | -7.7 | -0.1 | -3.9 | 0.3 | . | .
Cc1nc(SCCC(C)C)c([N+](=O)[O-])[nH]1 | 93.8* | -14.7 | 2.5 | 3.2 | -28.7 | -0.5 | 7.0 | 6.1
NC(=O)CC(NC(=O)Cc1ccc(Br)cc1)c1ccc(N2CCC(Br)CC2)c([N+](=O)[O-])c1 (stereo not drawn) | 76.7* | . | 4.0 | 1.4 | -2.1 | 1.5 | -4.4 | -3.0
COc1ccc(C(C)(C)C)cc1NC(=O)c1ccc2c(c1)SC1=NS(=O)(=O)CCN12 | 68.9* | 16.2 | -8.7 | -0.4 | -1.7 | -0.7 | 0.0 | 1.6
O=C(N/N=C/c1ccc(F)cc1)c1c(O)c2ccccc2[nH]c1=O | 53.8* | 3.2 | -3.9 | 2.2 | 1.8 | 7.7 | 3.2 | -5.7
O=C1c2ccccc2-c2c1c1ccccc1c(=O)n2-c1ccccc1 | 49.9 | . | -16.2 | -0.2 | -2.5 | 0.2 | 1.7 | 4.4
O=C(N/N=C/c1ccc2c(c1)OCO2)C(=O)Nc1ccc2ccccc2c1 | . | 7.4 | . | . | . | . | . | .
Cc1ccc(OCC(=O)Nc2ccc(N3CCCC3)cc2)cc1C | 67.4* | -14.5 | 8.9 | 3.6 | 3.2 | 6.2 | -0.3 | -5.7
Cc1cc(N2CCN(C(C(=O)NC3CCCC3)c3ccc(F)cc3)CC2)c2ccccc2n1 (stereo not drawn) | . | . | . | . | -1.0 | 45.4 | . | .
CCc1nnc(NC(=O)CSc2nc(-c3ccccc3)cc(-c3ccc(F)cc3)c2C#N)s1 | 51.7* | 28.8 | 7.1 | 2.6 | -12.5 | 1.9 | -0.1 | 0.8
CCn1c(SCC(=O)Nc2cc(F)ccc2C)nnc1-c1ccccc1O | 55.7* | -6.3 | -11.2 | 24.5 | -0.9 | 0.1 | 0.9 | 0.7
Cc1cc2cc(C)c3nnc(SCC(=O)Nc4ccc(S(=O)(=O)N5CCCCC5)cc4)n3c2cc1C | 56.0* | 15.9 | -0.8 | -2.1 | 2.3 | 0.5 | 1.9 | -0.4
S=C(NCCCN1CCOCC1)Nc1ccc(Cl)cc1 | -2.2 | 11.0 | -8.2 | 6.3 | -1.2 | -5.6 | . | .
CCCCN1C(=O)/C(=C/C=C2/CC(C)(C)CN2C)SC1=S | 75.8* | -11.7 | 5.3 | -33.4 | -142.5 | 16.6 | 81.1* | 84.8*
Cc1nc(NCc2ccc3c(c2)OCO3)c2nnn(Cc3ccccc3)c2n1 | 54.8* | 13.8 | 2.9 | -0.7 | 6.0 | -0.4 | 3.0 | 3.4
NC(=O)CC(NC(=O)c1ccc(Br)cc1)c1ccc(NCc2ccc(F)cc2)c([N+](=O)[O-])c1 (stereo not drawn) | 28.1 | 31.6 | -9.8 | -1.2 | 4.3 | 2.4 | . | .
CN(C)CCCNCCCCNC(=O)/C=N/O | -7.8 | -15.9 | -11.7 | -2.2 | -1.9 | -12.6 | . | .
Cc1cc(C)c2cc(C)c(SCC(=O)NCc3ccco3)nc2c1 | 1.9 | 10.7 | 10.4 | -0.9 | -1.8 | 1.1 | . | .
O=C(Cn1cnnn1)OCC(=O)c1ccc(Cl)s1 | 58.3* | 18.0 | -2.4 | -1.7 | -2.7 | 1.5 | 7.4 | 1.9
CCCC[C@@H]1C=C(C(=O)O)[C@H](c2ccc(CC)cc2)N1S(=O)(=O)c1ccc(C)cc1 | 2.0 | . | -10.9 | 2.3 | 8.6 | -1.3 | . | .
Fc1ccc(CNc2ccc(N3CCN(Cc4ccccc4)CC3)cc2)cc1 | 62.2* | -3.9 | 5.6 | 1.5 | -0.9 | 1.6 | 0.8 | 3.5
CCOC(=O)Nc1ccc2c(COC(=O)C(NS(=O)(=O)c3ccc(Cl)cc3)C(C)O)cc(=O)oc2c1 (stereo not drawn) | 5.1 | . | 10.3 | -1.5 | -16.6 | 0.9 | . | .
CCOc1ccc(NC(=O)CCCc2cc(-c3ccc(OCC)cc3)on2)cc1 | 56.5* | -3.3 | -7.2 | 5.2 | -1.8 | -0.4 | 0.6 | 4.4
COc1ccc(CCNC(=O)C(=O)N/N=C/c2cccs2)cc1OC | -0.8 | 5.7 | -1.4 | -1.5 | -4.3 | 0.8 | . | .
O=C(COC(=O)C1CC2C=CC1C2)NCc1ccc(F)cc1 (stereo not drawn) | -2.0 | 1.2 | -7.1 | 1.2 | 1.3 | -0.6 | . | .
SMILES | DNMT1 inh | SUMO HTRF inh | Scp1 inh | STEP inh | SUMO1-SIM PPI | LMPTP block | DNMT1 confirm | Beacon interf
O=C(C[n+]1cccc(C(=O)Nc2ccccc2)c1)c1ccc(Cl)cc1 | . | . | . | . | -12.2 | -2.0 | . | .
COc1cc(CNCC(C)C)cc(Br)c1OCC(=O)Nc1ccccc1 | 87.1* | -1.0 | -2.4 | 1.0 | 0.3 | 0.4 | 2.6 | 3.8
Cc1ccc(Cn2c(SCc3cccnc3)nc3c2c(=O)n(C)c(=O)n3C)cc1 | 107.6* | 20.4 | -6.3 | 6.0 | 0.0 | 2.0 | 7.0 | 4.6
S=c1[nH]nc(-c2cccc(Cl)c2)n1/N=C/c1ccc(-c2ccccc2Br)o1 | 62.2* | . | -19.9 | -1.3 | -0.9 | 3.7 | 13.1 | -0.3
COc1cc(NC(C)=O)c2ncccc2c1NC(C)=O | -1.4 | 17.6 | -11.0 | -0.6 | 0.8 | -0.1 | . | .
COc1ccc(CCNC(=O)COC(=O)/C=C/c2cc(OC)c(OC)c(OC)c2)cc1OC | -1.5 | 2.4 | -8.1 | -3.1 | -8.2 | -1.7 | . | .
COc1ccc(NC(=O)Nc2c[nH]c(=O)[nH]c2=O)cc1 | 1.8 | 19.8 | -7.5 | -2.6 | 9.7 | -1.6 | . | .
CN1CCN(C(=O)CCN2C(=O)c3ccccc3C2=O)CC1 | 51.2* | 21.2 | -0.7 | -0.6 | -2.6 | -0.1 | 1.4 | 1.7
O=C(N/N=C/c1ccccc1)c1ccc(CN2C(=O)c3cccc4cccc2c34)cc1 | 53.2* | 50.1* | 39.8 | 9.6 | -6.4 | 3.5 | 0.3 | 2.3
Cc1cc(C(=O)NCc2ccco2)c2ccccc2n1 | -1.9 | 9.7 | -10.6 | -0.1 | -3.6 | 0.2 | . | .
COc1ccc2[nH]c(C(=O)NCc3ccccc3)c(C)c2c1 | 69.7* | 18.7 | -9.0 | -2.1 | -6.9 | 0.0 | -1.6 | 3.7
O=C(COC(=O)c1ccc(Cl)c(S(=O)(=O)N2CCCC2)c1)NCc1cccs1 | 10.9 | 15.3 | 45.8 | 13.0 | -1.8 | 4.7 | . | .
Cc1ccccc1CNc1ccc(C(CC(N)=O)NC(=O)c2ccc(Br)cc2)cc1[N+](=O)[O-] (stereo not drawn) | 61.1* | 40.1 | -10.3 | -1.0 | -13.8 | -0.2 | 0.4 | -0.9
COc1ccc(N=c2ssnc2Cl)cc1 | -0.6 | 8.1 | -7.2 | 6.0 | -1.7 | 45.0 | . | .
